Source: PMC9633546 (Angewandte Chemie (International Ed. in English), 2022)
Converted amounts (≈) assume the structure as drawn.

Columns and labels:
M. abscessus ATCC 19977 = test: MIC assay in 96-well plate format, WT M. abscessus; format: cell-based, Mycobacterium abscessus subsp. abscessus; conditions: Mycobacteroides abscessus, ATCC19977, read-out: WT Mab MIC
Δarr M. abscessus = test: MIC assay in 96-well plate format, arr-deleted strain; format: cell-based, Mycobacterium abscessus; conditions: isogenic arr-deleted M. abscessus ATCC 19977; 90 % growth inhibition
Arr Mab = test: LC-MS/HPLC in vitro validation of ADP-ribosylation; format: biochemical, M. abscessus; conditions: 40 minute incubation, 5 µM enzyme
Outline: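 The enzyme was recombinant M. abscessus Arr, cloned, expressed and purified in-house. Enzymatic reactions were analysed by LC-MS, quantifying the remaining rifamycin and its ADP-ribosylated adducts.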

in vitro = conditions: plasma
[1] = Pharmacokinetics studies in CD-1 mice; format: in vivo, mouse

Row | Compound | MIC (M. abscessus ATCC 19977) [µM] | Δarr Mab MIC (Δarr M. abscessus) [µM] | ADP-ribosylation upon incubation with Arr Mab and NAD+ (Arr Mab) | ADP-ribosylation upon incubation with Arr Mab and NAD+ (Arr Mab; listed as Rifabutin) | fraction unbound (in vitro) | V d ([1]; CD-1 mice, single dose 10 mg/kg) [L/kg] | fAUC/MIC ([1]; based on p.o. doses of 10 mg kg^−1) | half-life ([1]; female, CD-1, mouse, plasma, 10 mg/kg) [h]
1 | CC[C@H]1OC(=O)[C@H](C)[C@@H](O[C@H]2C[C@@](C)(OC)[C@@H](O)[C@H](C)O2)[C@H](C)[C@@H](O[C@@H]2O[C@H](C)C[C@H](N(C)C)[C@H]2O)[C@](C)(OC)C[C@@H](C)C(=O)[C@H](C)[C@@H](O)[C@]1(C)O [clarithromycin] | 1.45 (≈ 1.08 µg/mL) | 1.8 |  |  |  |  |  | 
2 | CO[C@H]1/C=C/O[C@@]2(C)Oc3c(C)c(O)c4c(c3C2=O)C2=NC3(CCN(CC(C)C)CC3)NC2=C(NC(=O)/C(C)=C\C=C\[C@H](C)[C@H](O)[C@@H](C)[C@@H](O)[C@@H](C)[C@H](OC(C)=O)[C@@H]1C)C4=O [rifabutin] | 1.15 (≈ 0.974 µg/mL) | 0.031 | completely converted | fully converted | 0.0376 | 3.51 | 0.22 | 4
3 | CO[C@H]1/C=C/O[C@@]2(C)Oc3c(C)c(O)c4c(O)c(c(/C=N/N5CCN(C)CC5)c(O)c4c3C2=O)NC(=O)/C(C)=C\C=C\[C@H](C)[C@H](O)[C@@H](C)[C@@H](O)[C@@H](C)[C@H](OC(C)=O)[C@@H]1C [rifampicin] | 5.3 (≈ 4.36 µg/mL) | 0.26 | completely converted |  |  |  |  | 
